{"data": "Assay results of several laboratories", "target": "Mitogen-activated protein kinase 7 (MAPK7, Homo sapiens, UniProt Q13164)", "note": "Protocols differ between the studies behind these lines."}
{"SMILES": "CN([C@@H]1CCc2c(CC(=O)O)c3cc(S(C)(=O)=O)ccc3n2C1)S(=O)(=O)c1ccc(F)cc1", "read-out": "cell-free assay", "technique": "competition with immobilised ligand", "concentration": "1 µM", "remaining binding": "96%"}
{"SMILES": "CN(C)c1ncc(F)c(-c2cnn3ncccc23)n1", "read-out": "binding", "concentration": "1 µM", "remaining binding": "99%"}
{"SMILES": "O=C(c1ccc(Nc2ncc(Cl)c(-c3ccc(Cl)s3)n2)cc1)N1CCC(N2CCCC2)CC1", "read-out": "binding", "technique": "competition with immobilised ligand", "concentration": "1 µM", "remaining binding": "7.1%"}
{"SMILES": "COc1ccnn2ncc(-c3ccnc(N(C)C)n3)c12", "read-out": "binding", "concentration": "1 µM", "remaining binding": "100%"}
{"SMILES": "CS(=O)(=O)N1CCCC(NC(=O)[C@H](CCC2CCCCC2)NC(=O)c2ccc(CNC(=O)c3cnc4ccccn34)cc2)C1 (stereo partly shown)", "read-out": "cell-free assay", "technique": "competition with immobilised ligand", "concentration": "0.1 µM", "remaining binding": "94%"}
{"SMILES": "O=C(NCCCN1CCOCC1)c1ccc(Nc2ncc(Cl)c(-c3ccc(Cl)s3)n2)cc1", "read-out": "binding", "technique": "competition with immobilised ligand", "concentration": "1 µM", "remaining binding": "28%"}
{"SMILES": "C[C@H]1CCN(c2nccc(-c3cnn4ncccc34)n2)C1", "read-out": "binding", "concentration": "1 µM", "remaining binding": "93%"}
{"SMILES": "Cc1noc([C@H]2C[C@@H](c3ccc(C(F)(F)F)cc3)CN(C(=O)N3CCS(=O)(=O)C3)C2)n1", "read-out": "cell-free assay", "technique": "competition with immobilised ligand", "concentration": "1 µM", "remaining binding": "87%"}
{"SMILES": "O=C(Nc1c[nH]nc1C(=O)NC1CCNCC1)c1cc(F)cc(F)c1", "read-out": "binding", "technique": "competition with immobilised ligand", "concentration": "1 µM", "remaining binding": "83%"}
{"SMILES": "FC(F)(F)c1ccc2c(c1)nc(-c1cccnc1)n2C1CC1", "read-out": "cell-free assay", "technique": "competition with immobilised ligand", "concentration": "1 µM", "remaining binding": "100%"}
{"SMILES": "c1cnn2ncc(-c3ccnc(N4CCC45COC5)n3)c2c1", "read-out": "binding", "concentration": "1 µM", "remaining binding": "87%"}
{"SMILES": "O=C(Nc1cnc(Oc2ccc(F)cc2)nc1)N1CCc2ncccc2[C@@H]1c1ccc(F)cc1", "read-out": "cell-free assay", "technique": "competition with immobilised ligand", "concentration": "1 µM", "remaining binding": "96%"}
{"SMILES": "O=C(NCCCN1CCOCC1)c1ccc(Nc2nccc(-c3cc4ccccc4s3)n2)cc1", "read-out": "binding", "technique": "competition with immobilised ligand", "concentration": "1 µM", "remaining binding": "87%"}
{"SMILES": "COc1cnc(Nc2cccc(S(N)(=O)=O)c2)nc1N1CCN(c2ccccc2)C(=O)C1", "read-out": "binding", "technique": "competition with immobilised ligand", "concentration": "1 µM", "remaining binding": "100%"}
{"SMILES": "CCN1CCN(Cc2ccc(C(=O)Nc3ccc(C)c(Oc4ccc5c(c4)CC(=O)N5)c3)cc2C(F)(F)F)CC1", "read-out": "binding", "technique": "competition with immobilised ligand", "concentration": "1 µM", "remaining binding": "100%"}
{"SMILES": "COc1ncc2cc3ccccc3nc2c1C#N", "read-out": "cell-free assay", "technique": "competition with immobilised ligand", "concentration": "5 µM", "remaining binding": "100%"}
{"SMILES": "CN(C)c1nccc(-c2cnc3ncccn23)n1", "read-out": "binding", "concentration": "1 µM", "remaining binding": "92%"}
{"SMILES": "CN(c1ccnc(CNc2nc(Nc3ccc4c(c3)CC(=O)N4)ncc2C(F)(F)F)n1)S(C)(=O)=O", "read-out": "cell-free assay", "technique": "competition with immobilised ligand", "concentration": "1 µM", "remaining binding": "78%"}
{"SMILES": "CN(c1nccc(-c2cnn3ncccc23)n1)C1CC1", "read-out": "binding", "concentration": "1 µM", "remaining binding": "100%"}
{"SMILES": "FC(F)(F)Oc1cccc(-c2cnc3ccc(-c4ccncc4)nn23)c1", "read-out": "cell-free assay", "technique": "competition with immobilised ligand", "concentration": "5 µM", "remaining binding": "99%"}
{"SMILES": "N[C@H]1CCN(c2nccc(-c3cnn4ncccc34)n2)C1", "read-out": "binding", "concentration": "1 µM", "remaining binding": "100%"}
{"SMILES": "COc1cc(C(=O)N2CCC(N3CCN(C)CC3)CC2)ccc1Nc1ncc2c(n1)N(C)c1ccccc1C(=O)N2C", "read-out": "binding", "technique": "competition with immobilised ligand", "concentration": "10 µM", "remaining binding": "0.05%"}
